Data: ChEMBL document CHEMBL5096213 (Bioorg Med Chem, 2022)

How the values were obtained:
[1] = Binding affinity to Mycobacterium tuberculosis PanD assessed as dissociation constant by isothermal titration calorimetry
In short: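 ITC at 20 °C, 100 μM Mtb PanD titrated with 2 mM ligand, after desalting into 50 mM Tris pH 7.5. Buffer-versus-compound heats subtracted. KD obtained by least-squares fit of the binding isotherm to a single-site model.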

[2] = Cytotoxicity against African green monkey Vero cells assessed as cell viability at 1.5 mM incubated for 24 hrs by XTT assay; format: toxicity, cell-based; settings: chlorocebus sabaeus, read-out: Activity
In short: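 Vero cells in EMEM with 10% FBS and penicillin/streptomycin were seeded at 500–1000 cells/well. They were dosed from DMSO stocks (final DMSO 0.5%) over 20 μM to 1.5 mM and incubated 24 h at 37 °C, 10% CO2. XTT was added 2 h before read-out at 450 nm, with 660 nm background. Viability was blank-subtracted and normalized to DMSO-only wells as 100%. Values are the mean of two technical replicates.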

[3] = system: Mycobacterium tuberculosis; experiment: Binding affinity to Mycobacterium tuberculosis PanD assessed as change in entropy by isothermal titration calorimetry
In short: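 Mtb PanD (100 μM) in 50 mM Tris pH 7.5 titrated with 2 mM ligand by ITC at 20 °C. Buffer-versus-compound control heats subtracted. Isotherm fitted by least squares to a single-site binding model, which yields the thermodynamic parameters.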

CC(C)Nc1nccnc1C(=O)O
Kd [1]: > 100 µM
viability at 24 h, 1500 µM [2]: 50%

Nc1cnc(C(=O)O)cn1
TdeltaS [3]: 0.6 kcal/mol
Kd [1]: 37 µM
viability at 24 h, 1500 µM [2]: 50%

O=C(O)c1cnccn1 [PYRAZINOIC ACID]
TdeltaS [3]: 3 kcal/mol

O=C(O)c1nccnc1NCc1ccccc1
viability at 24 h, 1500 µM [2]: 50%

O=C(O)c1nccnc1Nc1ccccc1
TdeltaS [3]: -2.5 kcal/mol
Kd [1]: 47 µM

CCCNc1nccnc1C(=O)O
TdeltaS [3]: -5.7 kcal/mol
Kd [1]: 7 µM
viability at 24 h, 1500 µM [2]: 50%

Nc1nccnc1C(=O)O
TdeltaS [3]: -0.7 kcal/mol
Kd [1]: 40 µM
viability at 24 h, 1500 µM [2]: 50%
